Data published in ChEMBL document CHEMBL3785041, “Discovery of a Potent Free Fatty Acid 1 Receptor Agonist with Low Lipophilicity, Low Polar Surface Area, and Robust in Vivo Efficacy” (J Med Chem, 2016).
In brackets after ≈: the same amount, converted by molar mass. Activity calls are given as the source filed them. The calls are words filed in the database; no cut-off is given here.

Columns and labels:
[1] = target: T1, Free fatty acid receptor 1 (Homo sapiens, UniProt O14842); assay: Agonist activity at human FFA1 receptor expressed in human 1321N1 cells measured for 50 intervals of 0.4 secs by calcium mobilization assay; format: functional, cell-based
Procedure, shortened: (§1)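 Ca²⁺ read-out at human FFA1. Efficacy is expressed relative to TUG-20 (3-(4-(benzyloxy)phenyl)propanoic acid).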

[2] = target: T1, Free fatty acid receptor 1; assay: Agonist activity at human FFA1 receptor expressed in human 1321N1 cells measured for 50 intervals of 0.4 secs by calcium mobilization assay relative to TUG-20; format: functional, cell-based; procedure, shortened: as §1
[3] = target: T2, Free fatty acid receptor 4 (Homo sapiens, UniProt Q5NUL3); assay: Agonist activity at human C-terminal YFP-tagged FFA4 receptor expressed in HEK293 cells incubated for 5 mins by BRET based beta-arrestin 2 recruitment assay; format: cell-based
T2 sequence (Q5NUL3 whole entry): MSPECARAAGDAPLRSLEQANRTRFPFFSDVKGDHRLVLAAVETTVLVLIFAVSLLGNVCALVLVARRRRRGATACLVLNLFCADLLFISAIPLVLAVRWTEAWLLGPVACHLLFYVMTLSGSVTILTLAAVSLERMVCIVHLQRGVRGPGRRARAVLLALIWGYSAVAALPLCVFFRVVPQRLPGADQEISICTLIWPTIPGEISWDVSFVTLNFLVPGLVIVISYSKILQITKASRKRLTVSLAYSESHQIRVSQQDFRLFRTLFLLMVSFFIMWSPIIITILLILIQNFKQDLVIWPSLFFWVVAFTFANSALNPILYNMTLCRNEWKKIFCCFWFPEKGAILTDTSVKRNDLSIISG
Procedure, shortened: (§2)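 Human FFA4 counter-screen using a β-arrestin mobilization read-out. Efficacy is expressed relative to a reference alkyne FFA1 agonist tested at 10 μM.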

[4] = target: T3, Free fatty acid receptor 4 (Homo sapiens) (UniProt Q5NUL3); assay: Agonist activity at human C-terminal YFP-tagged FFA4 receptor expressed in HEK293 cells incubated for 5 mins by BRET based beta-arrestin 2 recruitment assay relative to TUG-424; format: cell-based; procedure, shortened: as §2
T3 sequence (whole entry): T2 sequence (Q5NUL3 whole entry)

[5] = Drug metabolism in human liver microsomes assessed as cytochrome P450-mediated compound oxidation by measuring drug recovery after 1 hr by HPLC analysis; format: ADME; conditions: read-out: Drug recovery
[6] = Chemical stability in fasted state simulated gastric fluid assessed as drug recovery at 37 degC after 2 hrs; format: physicochemical; conditions: read-out: Drug recovery
[7] = Lipophilicity, log D of compound at pH 7.4; format: physicochemical; conditions: buffer
[8] = Aqueous kinetic solubility in phosphate buffered saline at 200 uM by turbidimetric assay; format: physicochemical; conditions: read-out: Kinetic_solubility
[9] = Chemical stability in 0.1 M phosphate buffered saline assessed as drug recovery at 37 degC after 24 hrs; format: physicochemical; conditions: read-out: Drug recovery
[10] = Chemical stability in fed state simulated intestinal fluid assessed as drug recovery at 37 degC after 2 hrs; format: physicochemical; conditions: read-out: Drug recovery
[11] = Chemical stability in fasted state simulated intestinal fluid assessed as drug recovery at 37 degC after 2 hrs; format: physicochemical; conditions: read-out: Drug recovery
[12] = Cmax in C57BL/6 mouse plasma at 10 mg/kg, po; format: ADME, organism-based; design: dose 10 mg/kg, route oral
[13] = Tmax in C57BL/6 mouse plasma at 10 mg/kg, po; format: ADME, organism-based
[14] = Half life in C57BL/6 mouse plasma at 10 mg/kg, po; format: ADME, organism-based
[15] = AUC (0 to infinity) in C57BL/6 mouse plasma at 10 mg/kg, po; format: ADME, organism-based; design: dose 10 mg/kg, route oral, time infinity
Mus musculus [16] = assay: Clearance in C57BL/6 mouse plasma at 10 mg/kg, po; format: ADME, organism-based; conditions: in vivo
Mus musculus [17] = assay: Antidiabetic activity in C57BL/6 mouse assessed as reduction in plasma glucose level at 10 mg/kg administered 15 mins through oral gavage prior to glucose challenge measured after 30 to 120 mins by OGTT; format: functional, organism-based
Mus musculus [18] = assay: Antidiabetic activity in C57BL/6 mouse assessed as increase in plasma insulin level at 10 mg/kg administered 15 mins through oral gavage prior to glucose challenge measured after 30 mins by ELISA; format: functional, organism-based
[19] = target: T1, Free fatty acid receptor 1; assay: Potency index, ratio of alpha-linolenic acid EC50 to compound EC50 for human FFA1 receptor expressed in human 1321N1 cells; format: cell-based
[20] = Ratio of Cmax in C57BL/6 mouse plasma to EC50 for human FFA1 receptor expressed in human 1321N1 cells

T1 sequence (O14842 whole entry): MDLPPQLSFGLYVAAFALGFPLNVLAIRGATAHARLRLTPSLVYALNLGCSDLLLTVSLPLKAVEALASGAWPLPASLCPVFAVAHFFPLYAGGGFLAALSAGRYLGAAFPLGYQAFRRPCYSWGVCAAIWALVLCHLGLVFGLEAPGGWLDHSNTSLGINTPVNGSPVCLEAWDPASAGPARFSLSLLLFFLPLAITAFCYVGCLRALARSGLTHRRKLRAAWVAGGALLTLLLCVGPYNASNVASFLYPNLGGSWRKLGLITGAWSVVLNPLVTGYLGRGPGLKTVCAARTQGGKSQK

SMILES	EC50 ([1]; read-out: pEC50 (converted)) [nM]	Efficacy [2] [%]	EC50 [3] [µM]	Efficacy [4] [%]	also measured
O=C(O)CCc1ccc(C#CC2CCCC2)cc1	490	94	33.9	105	–
C=C(C)C#Cc1ccc(CCC(=O)O)c(F)c1	–	106	> 100	–	–
CC/C=C\C/C=C\C/C=C\CCCCCCCC(=O)O [LINOLENIC ACID]	–	–	–	–	EC50 ([1]; read-out: EC50): 3000 nM
CCCCCCCC#Cc1ccc(CCC(=O)O)cc1	1450	84	4.07	102	–
C#Cc1ccc(CCC(=O)O)cc1	> 100000	–	> 100	–	–
COc1ccc(CCN(C)CCCC(C#N)(c2ccc(OC)c(OC)c2)C(C)C)cc1OC (centres undefined)	–	–	–	–	remaining at 1 h [5]: 23%
O=C(O)CCc1ccc(C#CC2CC2)cc1	5010	128	> 100	–	–
C/C=C(\C)C#Cc1ccc(CCC(=O)O)c(F)c1	–	97	26.3	89	–
O=C(O)CCc1ccc(C#CC2(O)CCCCC2)cc1	–	–	> 100	–	pEC50 ([1]; 1321-n1): < 4

Second part, led by results:

EC50 ([1]; read-out: pEC50 (converted)) [nM]	Efficacy [2] [%]	EC50 [3] [µM]	Efficacy [4] [%]	SMILES	also measured
417	108	> 100	–	C=C(C)C#Cc1ccc(CCC(=O)O)cc1	–
–	103	20	101	C/C=C(/C)C#Cc1ccc(CCC(=O)O)c(F)c1	EC50 ([1]; read-out: EC50): 20 nM; remaining at 1 h [5]: 38%; remaining at 2 h [6]: 84%; logD [7]: 1.79; solubility kinetic at 200 µM [8]: 191 µM (≈ 47 µg/mL); remaining at 24 h [9]: 100%; remaining at 2 h [10]: 95%; remaining at 2 h [11]: 100%; Cmax [12]: 44.7 µM; Tmax [13]: 15 min; half-life [14]: 99 min; AUC(0-inf) [15]: 138 µM·h; clearance (Mus musculus [16]): 0.49 mL/min/kg; Activity (Mus musculus [17]): Active; Activity (Mus musculus [18]): Active; Ratio EC50 [19]: 100; Ratio [20]: >1000
83.2	105	7.59	102	CC(C)=C(C)C#Cc1ccc(CCC(=O)O)cc1	–
1820	128	4.79	102	O=C(O)CCc1ccc(C#CCCc2ccccc2)cc1	–
513	98	9.55	118	O=C(O)CCc1ccc(C#CC2CCCCC2)cc1	–
–	105	> 100	–	C/C(C#Cc1ccc(CCC(=O)O)c(F)c1)=C/CO	–
200	100	> 100	–	O=C(O)CCc1ccc(C#CC2=CCCCC2)cc1	–
47.9	91	17.8	49	C/C=C\C#Cc1ccc(CCC(=O)O)c(F)c1	–
209	97	34.7	38	C/C=C/C#Cc1ccc(CCC(=O)O)c(F)c1	–
389	103	10.5	113	O=C(O)CCc1ccc(C#CCc2ccccc2)cc1	–
